Measurements of several laboratories.
Each line is one published result; the experiments were not run side by side.
Target: Cyclin-dependent kinase-like 5 (CDKL5, Homo sapiens, UniProt O76039)
Residues used in one study (O76039 1-960): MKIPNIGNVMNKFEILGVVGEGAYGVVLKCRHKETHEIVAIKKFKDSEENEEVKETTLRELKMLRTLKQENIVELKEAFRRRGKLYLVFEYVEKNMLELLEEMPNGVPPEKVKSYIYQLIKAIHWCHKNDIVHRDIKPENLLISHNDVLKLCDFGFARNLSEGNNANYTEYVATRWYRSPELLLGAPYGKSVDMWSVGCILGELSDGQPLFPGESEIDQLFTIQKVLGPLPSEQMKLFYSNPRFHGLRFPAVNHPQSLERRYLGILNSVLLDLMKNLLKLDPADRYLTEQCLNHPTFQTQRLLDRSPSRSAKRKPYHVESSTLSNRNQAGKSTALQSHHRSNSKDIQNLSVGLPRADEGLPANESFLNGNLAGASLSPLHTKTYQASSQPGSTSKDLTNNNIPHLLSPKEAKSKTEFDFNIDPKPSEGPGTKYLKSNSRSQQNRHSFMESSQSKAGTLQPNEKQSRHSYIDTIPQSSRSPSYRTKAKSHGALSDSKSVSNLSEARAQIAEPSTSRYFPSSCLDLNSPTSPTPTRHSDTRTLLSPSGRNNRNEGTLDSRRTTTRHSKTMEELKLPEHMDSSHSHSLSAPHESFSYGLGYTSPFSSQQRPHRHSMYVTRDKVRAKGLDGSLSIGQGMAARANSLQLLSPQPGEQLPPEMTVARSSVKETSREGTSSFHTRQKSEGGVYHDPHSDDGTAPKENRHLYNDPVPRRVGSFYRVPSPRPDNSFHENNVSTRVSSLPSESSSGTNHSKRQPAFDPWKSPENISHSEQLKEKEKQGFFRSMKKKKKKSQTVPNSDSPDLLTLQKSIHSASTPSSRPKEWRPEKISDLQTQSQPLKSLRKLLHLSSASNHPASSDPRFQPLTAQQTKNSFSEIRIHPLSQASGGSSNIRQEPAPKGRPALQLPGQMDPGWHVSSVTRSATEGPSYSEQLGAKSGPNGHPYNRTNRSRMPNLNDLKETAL

| SMILES | assay | conditions | remaining binding |
| --- | --- | --- | --- |
| F[C@@H]1CCN(c2nccc(-c3cnn4ncccc34)n2)C1 | binding | 1 µM | 100% |
| C[C@H](c1ccc(F)cc1)N(Cc1cccc(C(=O)O)c1)C(=O)c1cnc2ccccc2c1 | binding, competition with immobilised ligand | 1 µM | 100% |
| CC1CCCN1c1nccc(-c2cnn3ncccc23)n1 (centres unmarked) | binding | 1 µM | 100% |
| O=C(NCCCN1CCOCC1)c1ccc(Nc2nccc(-c3cc4ccccc4s3)n2)cc1 | binding, competition with immobilised ligand | 1 µM | 40% |
| CNCc1ccccc1-c1csc([C@@H](C)Nc2nc(C)nc3cc(OC)c(OC)cc23)c1 | cell-free assay, competition with immobilised ligand | 1 µM | 94% |
| COc1ncc2cc3ccccc3nc2c1C#N | binding, competition with immobilised ligand | 5 µM | 90% |
| C[C@@H](c1cccc(C#N)c1)n1cc(Cl)cc(C(N)=O)c1=N | binding, competition with immobilised ligand | 1 µM | 89% |
| N[C@@H]1CCN(c2nccc(-c3cnn4ncccc34)n2)C1 | binding | 1 µM | 100% |
| O=C(c1ccc(Nc2ncc(Cl)c(-c3ccc(Cl)s3)n2)cc1)N1CCC(N2CCCC2)CC1 | binding, competition with immobilised ligand | 1 µM | 26% |
| CN(c1nccc(-c2cnn3ncccc23)n1)C1CC1 | binding | 1 µM | 100% |
| CCCCN(CCCC)C(=O)CN1C[C@H](c2cc(OC)c3c(c2)OCO3)[C@@H](C(=O)O)[C@@H]1CC(C)(C)CCC | cell-free assay, competition with immobilised ligand | 1 µM | 71.4% |
| C[C@H]1CCN(c2nccc(-c3cnn4ncccc34)n2)C1 | binding | 1 µM | 100% |
| CCS(=O)(=O)c1cc2cc(C[C@](O)(CC(C)(C)c3ccc(F)cc3C(N)=O)C(F)(F)F)[nH]c2cn1 | cell-free assay, competition with immobilised ligand | 1 µM | 100% |
| CN(C)c1nccc(-c2cnn3ncccc23)n1 | binding | 1 µM | 100% |
| O=C(c1ccc(Nc2nccc(-c3cc4ccccc4s3)n2)cc1)N1CCC(N2CCCC2)CC1 | binding, competition with immobilised ligand | 1 µM | 91% |
| Nc1ncc2c(n1)-c1c([nH]c3ccc(C#CC4CC4)cc13)CCCC2 | binding, competition with immobilised ligand | 1 µM | 90% |
| O=C(NCC1CCOCC1)c1n[nH]cc1NC(=O)c1c(F)cccc1F | binding, competition with immobilised ligand | 1 µM | 30% |
| CS(=O)(=O)N1CCCC(NC(=O)[C@H](CCC2CCCCC2)NC(=O)c2ccc(CNc3ncnc4c3nnn4-c3ccccc3)cc2)C1 (some centres unmarked) | cell-free assay, competition with immobilised ligand | 0.1 µM | 100% |
| CCN1CCN(Cc2ccc(C(=O)Nc3ccc(C)c(Oc4ccc5c(c4)CC(=O)N5)c3)cc2C(F)(F)F)CC1 | binding, competition with immobilised ligand | 1 µM | 100% |
| CNC(=O)[C@@H]1CC[C@@H](n2c(-c3ccc4cnccc4c3)nc3ccc(C(=O)NCc4cccc(C(N)=O)c4)cc32)C1 | binding, competition with immobilised ligand | 1 µM | 100% |
